From ChEMBL document CHEMBL4513216, “Probing the Open Global Health Chemical Diversity Library for Multistage-Active Starting Points for Next-Generation Antimalarials” (ACS Infect Dis, 2020) come the findings set out here.

Each structure is given as a SMILES string.

A short description of the series: Toxicity liver stage against HepG2, at 10uM. It is filed as cell-based. Also noted: test concentration 10 uM, cell line HepG2-A16-CD81EGFP. Conditions: human, HepG2-A16-CD81EGFP cells; read-out: INHIBITION
An outline of the steps:
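Uninfected HepG2-A16-CD81EGFP cells, 3 × 10^3 per well, 1536-well, plated on prespotted compound at 10 μM final, parasite-free screening media added to match infected plates; puromycin 10 μM positive, DMSO 0.5% negative; run in parallel with 48 h PbLuc assay at 37 °C, 5% CO2; viability by CellTiter-Glo luminescence, normalized to controls.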
Regarding `O=C(NCCc1ccc(F)cc1)NCC(O)c1cccc(F)c1` (stereo not given), the cytotoxicity at 10 µM was -1.14%.

For the compound `Cc1cc(CN2CCO[C@H]3[C@H](OCc4csc(C)n4)CC[C@@H]32)no1`, the cytotoxicity at 10 µM was 5.86%.

As for `Cc1cc(C(=O)N2C[C@@H](C(=O)O)[C@H](c3ccccc3C)C2)c(C)o1`, the cytotoxicity at 10 µM amounted to 16.8%.

For the compound `Fc1ccc(CN2CCC(c3noc(-c4cnccn4)n3)CC2)cc1F`, the cytotoxicity at 10 µM turned out to be 2.35%.

For the compound `CN1CCNCC(Cc2cnc3ccccc3c2)C1` (stereo not given), the cytotoxicity at 10 µM is -12.4%.

For `COc1ncccc1CN1CCC2[C@H]1CCN2CCN(C)C` (stereo not given in full), the cytotoxicity at 10 µM was determined as 2.77%.

On to `Cc1cc(-c2ccnn2C)nc(C2CCN(S(C)(=O)=O)CC2)n1`, for which the cytotoxicity at 10 µM turned out to be 0.425%.

Take `CCCOCC(=O)Nc1ncc(I)cc1C`: the cytotoxicity at 10 µM worked out at 1.46%.

On to `Cc1cc(C)nc(NC2CCOC3(CCCC3)C2)n1` (stereo not given), for which the cytotoxicity at 10 µM worked out at 7.93%.

As for `CCc1nc(CC(=O)N2CCCC2c2c(C)nn(C)c2OC)cs1` (stereo not given), the cytotoxicity at 10 µM was -2.17%.

Turning to `COc1ccc2cc(CN(C)C(C)c3nc(C4CC4)no3)ccc2c1` (stereo not given), the cytotoxicity at 10 µM came to 3.18%.

As to `Cc1cc(C)c(C)c(OCCCNC(=O)NC(C)c2nncn2C)c1` (stereo not given), the cytotoxicity at 10 µM is -12.3%.

As for `CN(C)C(C)(C)CNCc1cn(C)nc1-c1cccnc1`, the cytotoxicity at 10 µM turned out to be 11.8%.

In the case of `Cc1nc(C)n(CC2CCCN2CC(=O)NCCC2=CCCCC2)n1` (stereo not given), the cytotoxicity at 10 µM was -0.527%.

For `CNC(=O)[C@H]1C[C@H]2OCC[C@H]2N(CC2CCOCC2)C1`, the cytotoxicity at 10 µM stood at 6.46%.

Turning to `O=C(Nc1cccc(CNCc2cccs2)c1)C1CC1`, the cytotoxicity at 10 µM is -8.3%.

On to `CCc1nc(CN2CCCN(C(=O)c3cncnc3C)CC2)cs1`, for which the cytotoxicity at 10 µM was -7.95%.

Take `O=S(=O)(c1ccc(Cl)cc1)N1CCN(CCCn2ccnc2)CC1`: the cytotoxicity at 10 µM is -6.18%.

In the case of `CC(C)OCCCNC(=O)c1cccnc1N1CCOCC1`, the cytotoxicity at 10 µM was determined as 10.5%.

Regarding `COc1ccccc1CNC(=O)N1CCCC(NS(C)(=O)=O)C1` (stereo not given), the cytotoxicity at 10 µM came to 5.05%.

As for `COC(=O)c1cc2c(=O)[nH]c(=O)n(CCc3ccccc3)c2nc1C`, the cytotoxicity at 10 µM was -4.74%.

On to `CCNc1ncc(C(=O)NCc2csc(C)n2)cn1`, for which the cytotoxicity at 10 µM came to 12.5%.

For the compound `CN(Cc1ccc(F)cc1)C(=O)Cn1nc(-c2ccc(F)cc2)oc1=O`, the cytotoxicity at 10 µM stood at 8.68%.

As for `C[C@]12CCCCN(C(=O)c3ccccn3)[C@H]1CCCC(=O)N2`, the cytotoxicity at 10 µM was -20.1%.

With `CCN(CC)S(=O)(=O)N1C[C@@H](O)[C@H](Oc2cccc(F)c2)C1`, the cytotoxicity at 10 µM worked out at 9.73%.

In the case of `CCc1nc(C2CCCN2C(=O)C2=COCC2)no1` (stereo not given), the cytotoxicity at 10 µM worked out at 8.64%.

Take `Cc1n[nH]cc1C(=O)N1CCCC(n2nnc3cc(F)ccc32)C1` (stereo not given): the cytotoxicity at 10 µM was -2.91%.

Consider `CN(CC(=O)N1CC(C)(C)[C@@](C)(O)C1)Cc1ccncc1`, for which the cytotoxicity at 10 µM was -49.4%.

Take `COC[C@H]1CC[C@H]2[C@H](CCN2C(=O)c2ccncc2F)O1`: the cytotoxicity at 10 µM is -4.61%.

Take `CSCCC(NC(=O)c1nc(SC)ncc1Cl)C(=O)O` (stereo not given): the cytotoxicity at 10 µM is -8.77%.

`COc1c(CNC2CCC(O)CC2)c(C(C)C)nn1C` (stereo not given): the cytotoxicity at 10 µM is -6.59%.

With `COC(=O)N1CCC(Nc2ccc(Cl)c(C#N)n2)CC1`, the cytotoxicity at 10 µM amounted to 1.96%.

As for `COc1ccc(CN(C)Cc2ccnc(C3CCCO3)n2)cc1` (stereo not given), the cytotoxicity at 10 µM came out at 7.67%.

As for `CC(C)N(CCC#N)C(=O)c1cnc(-c2ccc3c(c2)OCO3)s1`, the cytotoxicity at 10 µM came to 0.247%.

For `Cn1cc(CN2CCN3C[C@H](Oc4cccnc4)C[C@H]3C2)cn1`, the cytotoxicity at 10 µM worked out at 3.07%.

With `Cc1noc(C)c1CN(C)Cc1nc(N)c2ccccc2n1`, the cytotoxicity at 10 µM is 8.85%.

As to `Cc1ccc(-c2cc(CN3CCc4cnc(C)nc4C3)on2)cc1`, the cytotoxicity at 10 µM worked out at 4.88%.

On to `FC(F)(F)C1CCCn2c(CNCc3cccs3)nnc21` (stereo not given), for which the cytotoxicity at 10 µM is 3.79%.

Turning to `CCc1c(C(=O)N2CCN(c3ncccn3)CC2)cnn1C(C)(C)C`, the cytotoxicity at 10 µM is -1.91%.

For the compound `O=C(C1CCOC1)N1CC2(CCN(c3ccccc3)C2)C1` (stereo not given), the cytotoxicity at 10 µM stood at 9.88%.

For `CCCn1cnc2c1CN(S(=O)(=O)c1ccc(F)cc1)[C@H](C(=O)OC)C2`, the cytotoxicity at 10 µM was found to be 1.2%.

With `O=C(c1cccs1)N1CCN(CC2CC2)c2ncccc2C1`, the cytotoxicity at 10 µM worked out at 0.835%.

`Cc1noc(C)c1CN(C)Cn1nccc1-c1cccnc1`: the cytotoxicity at 10 µM is -0.532%.

As to `O=C(Cn1ccc(=O)[nH]c1=O)NCC1Cc2ccccc2O1` (stereo not given), the cytotoxicity at 10 µM is 3.74%.

Take `CCOCC(=O)N1C[C@@H](O)[C@H](N(C)Cc2ccc(OC)cc2)C1`: the cytotoxicity at 10 µM was found to be 0.307%.

Consider `CCn1nc(C)c(CNC(=O)NCC(C)(O)c2ccccc2)c1C` (stereo not given), for which the cytotoxicity at 10 µM was -7.12%.

`c1cnc(Nc2cncc(C3CCCN(c4cnccn4)C3)n2)nc1` (stereo not given): the cytotoxicity at 10 µM is -8.74%.

Take `O=C(O)CCC(=O)Nc1nn(Cc2ccccc2Cl)cc1Cl`: the cytotoxicity at 10 µM is 7%.

Turning to `COc1cc(NC(=O)N(C)C(C2CC2)C2CC2)ncn1`, the cytotoxicity at 10 µM was -6.69%.

Consider `Cc1nn(C)c2ncc(C(=O)N3CCNC(=O)C3)cc12`, for which the cytotoxicity at 10 µM was -6.62%.

Consider `CN(CC(=O)NC(C)(C)C)C(=O)c1cccn1CCc1ccccc1`, for which the cytotoxicity at 10 µM came to 6.1%.

`Cc1nc(CN2CCO[C@@H]3CN(C(=O)CC4CC4)C[C@@H]3C2)cs1`: the cytotoxicity at 10 µM was 5.04%.

With `CCN(C)S(=O)(=O)N[C@H]1CN(c2ccc(F)cn2)C[C@@H]1C(C)C`, the cytotoxicity at 10 µM stood at 10.8%.

With `COc1ccc(CNC(=O)c2ccc(Br)cn2)cc1`, the cytotoxicity at 10 µM is -18%.

Turning to `CCc1nnc2n1CCN(C(=O)CN(C)C1CC1)C2`, the cytotoxicity at 10 µM is -1.28%.

Regarding `O=C(N[C@@H]1CCNC[C@H]1O)c1ccc(-c2ccc(F)cc2)cc1`, the cytotoxicity at 10 µM was -6.29%.

In the case of `COc1ccccc1CN1C[C@@H](F)[C@@H](OCc2nc3ccccc3[nH]2)C1`, the cytotoxicity at 10 µM is 9.55%.

Take `CN(C)c1ccc(CNCc2ccc(N3CCOCC3)cc2)cn1`: the cytotoxicity at 10 µM amounted to 7.17%.

Take `CCC(C)(C)NC(=O)Cn1nc(C)nc1-c1cccc(C)c1`: the cytotoxicity at 10 µM is -8.44%.

With `CCOCCn1nc(C)cc1C(=O)N1C[C@@H](C)[C@](O)(C2CC2)C1`, the cytotoxicity at 10 µM is -3.9%.

`O=C(CSc1ccccc1)Nc1cnn(CC(=O)N2CCCO2)c1`: the cytotoxicity at 10 µM is -0.969%.

Take `COc1ccc(N(c2ccccc2)c2ccc(C(=O)O)s2)cc1`: the cytotoxicity at 10 µM is -1.5%.

Consider `CN1CCN(c2cc(Sc3cccs3)nc(N)n2)CC1CCO` (stereo not given), for which the cytotoxicity at 10 µM was determined as 1.31%.

`Cc1nn(C)c(N2CCOCC2)c1CNC1COc2ccccc2C1` (stereo not given): the cytotoxicity at 10 µM is -17.9%.

As to `CC(C)c1ccc(CN2CCC(CNS(=O)(=O)C3CC3)C2)cc1` (stereo not given), the cytotoxicity at 10 µM was -1.37%.

On to `CCS(=O)(=O)N1CCc2onc(CNc3ncccn3)c2C1`, for which the cytotoxicity at 10 µM is -0.748%.

For `CN(Cc1nc(C2CC2)no1)C(=O)CN1CC(c2ccccc2)CC1=O` (stereo not given), the cytotoxicity at 10 µM came to 2.11%.

In the case of `Cc1nnc(NC(=O)CN2CCCC2c2c(C)nn(C)c2C)s1` (stereo not given), the cytotoxicity at 10 µM was -14.1%.

Turning to `O=C1CC(C(=O)NCc2ccccc2Oc2ccccc2F)CCN1` (stereo not given), the cytotoxicity at 10 µM is -2.81%.

Turning to `O=C(N[C@@H]1CN(Cc2cccs2)[C@@H]2CCCO[C@@H]21)C1CC1`, the cytotoxicity at 10 µM was 3.63%.

Take `CC1=C(C#N)C(=O)NC(=O)/C1=C\c1c(C)[nH]n(-c2ccccc2)c1=O`: the cytotoxicity at 10 µM was found to be 0.137%.

Regarding `O=S(=O)(NCc1ccccc1)Nc1cccc(Cn2cncn2)c1`, the cytotoxicity at 10 µM was determined as 5.91%.

As to `COc1cc(OC)c(-c2nc3c([nH]2)c(C2CC2)nn3C)cc1OC`, the cytotoxicity at 10 µM was -5.02%.

For the compound `CN1CCN(C(=O)c2cc3sccc3n2Cc2ccccc2)CC1`, the cytotoxicity at 10 µM was determined as 4.38%.

Consider `CCN(C(=O)c1ccc2nnc(C3CCN(C)C3)n2c1)C(C)C` (stereo not given), for which the cytotoxicity at 10 µM was -112%.

Turning to `COc1ccc(CN2CCCn3cncc3C2)cc1Cn1cncn1`, the cytotoxicity at 10 µM came out at 5.63%.

`CCOCC(=O)N1CSCC1C(=O)N(C)Cc1ccco1` (stereo not given): the cytotoxicity at 10 µM was -11%.

Consider `Cc1n[nH]c(C)c1Sc1ccccc1NC(=O)CN1CCCC1`, for which the cytotoxicity at 10 µM was -8.7%.

`Cc1nc(C)c(-c2ccn(CC(=O)Nc3cnn(C)n3)n2)s1`: the cytotoxicity at 10 µM was found to be 74%.

`COCCN(Cc1ccoc1)S(=O)(=O)c1ccc(F)c(C)c1`: the cytotoxicity at 10 µM was -7.15%.

As to `CCN1CC2(CCC1=O)CCN(C(=O)C(O)c1cccc(Cl)c1)CC2` (stereo not given), the cytotoxicity at 10 µM is 0.636%.

As to `Cc1nc(C2CCCN2C(=O)c2ccc(=O)n(C)n2)no1` (stereo not given), the cytotoxicity at 10 µM was -2.64%.

Take `CN[C@@H]1CCC[C@@H](Oc2ccccc2Oc2ccc(C)cc2)[C@@H]1O`: the cytotoxicity at 10 µM is -14.2%.

Turning to `Cc1cccc(C(=O)N2CCCn3cnc(CN4CCCC4=O)c3C2)n1`, the cytotoxicity at 10 µM is 15.7%.

`CC(c1ccncc1)N(CCN(C)C)C(=O)Nc1ccc(Cl)c(Cl)c1` (stereo not given): the cytotoxicity at 10 µM came out at 7.41%.

As to `COCC(=O)NCCCn1ncc2c(C)cccc21`, the cytotoxicity at 10 µM was 7.55%.

Regarding `COc1ccc2c(c1)CN(Cc1ccco1)C(=O)CCN2CC(C)(C)O`, the cytotoxicity at 10 µM is -7.08%.

Consider `O=C(C1CCCC1)N1CCN(Cc2ccncc2)[C@@H]2CS(=O)(=O)C[C@@H]21`, for which the cytotoxicity at 10 µM is -1.79%.

Turning to `CCc1nc(C)c(C(C)N(C)CCc2ccncc2)s1` (stereo not given), the cytotoxicity at 10 µM worked out at 23.5%.

Take `CCCNC(=O)N1CCCC2(CCC(=O)N(CCc3c[nH]cn3)C2)C1` (stereo not given): the cytotoxicity at 10 µM came out at 2.67%.

With `O=C(Nc1cccc(C(F)(F)F)c1)C1CC(=O)N(Cc2ccccn2)C1` (stereo not given), the cytotoxicity at 10 µM was -0.505%.

Consider `O=C(NCc1ccco1)c1nn(C2CCS(=O)(=O)C2)c2c1CCCC2` (stereo not given), for which the cytotoxicity at 10 µM is -11%.

With `COc1cccc(-n2nnc(C(=O)N3CCNC(=O)C3)c2C)c1`, the cytotoxicity at 10 µM is -10.3%.

For `COCc1nc(N(C)C)ncc1C(=O)OC`, the cytotoxicity at 10 µM came out at 13.2%.

Turning to `COc1cccc(-c2nc(C)c(C(=O)NCCC(=O)O)s2)c1`, the cytotoxicity at 10 µM came to 8.69%.
